# Laboratory results as given in ChEMBL document CHEMBL2169805, “The discovery of CCR3/H1 dual antagonists with reduced hERG risk” (Bioorg Med Chem Lett, 2012).
# Columns and labels:
# [1] = Oral bioavailability in Sprague-Dawley rat at 1 mg/kg administered using 0.1%tween-1%CMC as vehicle; assay type: ADME, organism-based; details: in vivo
# [2] = Clearance in Sprague-Dawley rat at 1 mg/kg, iv; assay type: ADME, organism-based; set-up: dose 1 mg/kg, route intravenous; details: in vivo
# [3] = Volume of distribution at steady state in Sprague-Dawley rat at 1 mg/kg, iv; assay type: ADME, organism-based; set-up: dose 1 mg/kg, route intravenous; details: in vivo, read-out: Vdss
# How it was run: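 Male Sprague-Dawley rats given a single iv dose, nominal 1 mg/kg, […] in DMA:PEG400:H2O (2:2:1).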
# [4] = Half life in Sprague-Dawley rat at 1 mg/kg, iv; assay type: ADME, organism-based; set-up: dose 1 mg/kg, route intravenous; details: in vivo
# [5] = Oral bioavailability in Sprague-Dawley rat at 1 mg/kg administered using cyclodextrin-meglumine as vehicle; assay type: ADME, organism-based; details: in vivo
# [6] = Oral bioavailability in dog at 1 mg/kg administered using 0.1%tween-1%CMC as vehicle; assay type: ADME, organism-based, Canis lupus familiaris; details: in vivo
# [7] = Solubility of the compound at pH 7.4; assay type: physicochemical; details: buffer
# [8] = target: T1, Voltage-gated inwardly rectifying potassium channel KCNH2 (Homo sapiens, UniProt Q12809); experiment: Inhibition of human ERG expressed in CHO cells by IonworksHT assay; assay type: cell-based
# [9] = target: T2, C-C chemokine receptor type 3 (Homo sapiens, UniProt P51677); experiment: Binding affinity to human CCR3 receptor expressed in CHOK1 cells by radioligand displacement assay; assay type: cell-based, CHO-K1
# T2 sequence (P51677 whole entry): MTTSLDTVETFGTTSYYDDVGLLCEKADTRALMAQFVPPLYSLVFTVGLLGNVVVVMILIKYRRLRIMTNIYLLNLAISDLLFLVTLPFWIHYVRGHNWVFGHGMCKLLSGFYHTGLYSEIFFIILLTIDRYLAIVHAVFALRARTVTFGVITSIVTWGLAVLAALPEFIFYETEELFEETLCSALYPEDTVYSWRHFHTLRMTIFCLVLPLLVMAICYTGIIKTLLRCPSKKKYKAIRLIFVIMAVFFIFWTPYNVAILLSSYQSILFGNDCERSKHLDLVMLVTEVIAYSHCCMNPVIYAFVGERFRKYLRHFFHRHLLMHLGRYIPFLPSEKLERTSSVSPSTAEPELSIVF
# Histamine H1 receptor = Histamine H1 receptor (Homo sapiens, UniProt P35367); experiment: Displacement of [3H]pyrilamine from human H1 receptor expressed in CHOK1 cells; assay type: cell-based, CHO-K1
# [10] = target: T1, Voltage-gated inwardly rectifying potassium channel KCNH2
# [11] = Oral bioavailability in rat; assay type: ADME, organism-based; details: in vivo
# hERG (KCNH2) = hERG (KCNH2) (Homo sapiens, UniProt Q12809); experiment: Inhibition of human ERG expressed in HEK293 cells at 10 uM by electrophysiological ion flux assay; assay type: cell-based; details: HEK293 cells expressing human ERG
# Chain of hERG (KCNH2) (Q12809 whole entry): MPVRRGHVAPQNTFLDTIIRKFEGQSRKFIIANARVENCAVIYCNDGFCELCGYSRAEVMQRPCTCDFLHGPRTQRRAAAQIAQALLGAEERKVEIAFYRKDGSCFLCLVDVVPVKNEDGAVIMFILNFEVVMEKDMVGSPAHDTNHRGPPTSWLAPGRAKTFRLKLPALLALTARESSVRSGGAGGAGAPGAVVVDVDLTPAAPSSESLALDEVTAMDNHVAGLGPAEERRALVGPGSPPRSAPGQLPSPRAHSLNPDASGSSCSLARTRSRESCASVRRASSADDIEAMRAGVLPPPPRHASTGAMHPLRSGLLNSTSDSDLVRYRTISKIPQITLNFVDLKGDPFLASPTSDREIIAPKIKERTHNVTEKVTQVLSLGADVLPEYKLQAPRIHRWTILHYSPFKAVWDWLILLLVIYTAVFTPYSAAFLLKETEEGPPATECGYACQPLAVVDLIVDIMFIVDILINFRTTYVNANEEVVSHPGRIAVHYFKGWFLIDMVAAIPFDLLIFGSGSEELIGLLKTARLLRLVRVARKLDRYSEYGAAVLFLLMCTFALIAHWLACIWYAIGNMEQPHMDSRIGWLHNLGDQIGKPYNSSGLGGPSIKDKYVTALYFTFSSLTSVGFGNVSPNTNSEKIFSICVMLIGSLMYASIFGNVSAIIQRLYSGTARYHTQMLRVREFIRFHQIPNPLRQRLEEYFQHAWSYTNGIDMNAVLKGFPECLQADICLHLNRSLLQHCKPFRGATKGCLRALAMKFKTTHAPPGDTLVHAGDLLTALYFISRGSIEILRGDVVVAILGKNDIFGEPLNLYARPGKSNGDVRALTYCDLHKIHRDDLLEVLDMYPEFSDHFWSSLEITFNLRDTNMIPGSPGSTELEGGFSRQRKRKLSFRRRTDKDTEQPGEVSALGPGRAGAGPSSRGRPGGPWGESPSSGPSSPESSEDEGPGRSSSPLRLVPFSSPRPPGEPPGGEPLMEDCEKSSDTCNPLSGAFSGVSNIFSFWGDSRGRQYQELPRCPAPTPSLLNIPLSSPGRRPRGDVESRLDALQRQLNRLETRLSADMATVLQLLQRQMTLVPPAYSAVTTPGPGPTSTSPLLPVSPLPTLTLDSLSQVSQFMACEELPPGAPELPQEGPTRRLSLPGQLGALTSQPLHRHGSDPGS
# Chain of Histamine H1 receptor (P35367 whole entry): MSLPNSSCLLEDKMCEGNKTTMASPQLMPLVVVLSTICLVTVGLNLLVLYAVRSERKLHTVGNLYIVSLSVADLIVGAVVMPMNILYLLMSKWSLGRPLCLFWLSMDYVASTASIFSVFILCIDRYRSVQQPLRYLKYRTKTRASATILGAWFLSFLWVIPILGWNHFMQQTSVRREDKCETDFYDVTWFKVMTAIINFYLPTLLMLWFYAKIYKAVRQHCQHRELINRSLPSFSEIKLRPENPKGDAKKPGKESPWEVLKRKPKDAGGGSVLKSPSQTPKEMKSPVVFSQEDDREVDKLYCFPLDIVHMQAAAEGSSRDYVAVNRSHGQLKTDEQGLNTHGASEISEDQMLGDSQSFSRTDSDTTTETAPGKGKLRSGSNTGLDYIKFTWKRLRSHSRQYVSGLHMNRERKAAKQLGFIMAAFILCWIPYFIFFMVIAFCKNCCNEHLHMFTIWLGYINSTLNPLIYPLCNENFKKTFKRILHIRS
# T1 sequence (Q12809 whole entry): as the sequence (Q12809 whole entry) above
SMILES,Ki [9] [µM],Ki (Histamine H1 receptor) [µM],also measured
Cc1ccc(S(=O)(=O)NC(=O)N2CCC(N3CCC(Oc4ccc(Cl)c(Cl)c4)CC3)CC2)cc1,–,–,bioavailability [1]: 18%; clearance [2]: 20 mL/min/kg; Vd [3]: 2.7 L/kg; half-life [4]: 2.7 h; bioavailability [5]: 44%; bioavailability [6]: 19%
Cc1ccc(S(=O)(=O)[N-]C(=O)N2CCC(N3CCC(Oc4ccc(Cl)c(Cl)c4)CC3)CC2)cc1.[Na+],–,–,bioavailability [1]: 15%; solubility [7]: 0.26 µM; bioavailability [6]: 97%
Cc1ccc(S(=O)(=O)N(C)C(=O)N2CCC(N3CCC(Oc4ccc(Cl)c(Cl)c4)CC3)CC2)cc1,0.1,0.00251,IC50 [8]: 0.316 µM
Cc1c(Cl)ccc(OC2CCN(C3CCN(C(=O)NS(=O)(=O)c4ccc(N(C)C)cc4)CC3)CC2)c1Cl,0.00316,–,bioavailability [1]: 82%; Vd [3]: 2.3 L/kg; IC50 [8]: > 20 µM
O=C(NS(=O)(=O)N1CCC(N2CCC(Oc3ccc(Cl)c(Cl)c3)CC2)CC1)c1ccccc1,0.0794,0.1,bioavailability [1]: 100%; Vd [3]: 0.5 L/kg
Cc1c(Cl)ccc(OC2CCN(C3CCN(S(=O)(=O)NC(=O)c4ccccc4)CC3)CC2)c1Cl,0.0126,0.0251,bioavailability [1]: 18%; clearance [2]: 17 mL/min/kg; Vd [3]: 0.9 L/kg; half-life [4]: 1.6 h; IC50 [10]: 3.98 µM
COc1ccc(C(=O)NCCN2CCN(Cc3ccc(Cl)c(Cl)c3)CC2)cc1Cl,5.01,–,–
COc1cccc(C(=O)NCCN2CCC(Oc3ccc(Cl)c(Cl)c3)CC2)c1,0.1,–,half-life [4]: 1.8 h
CS(=O)(=O)c1cccc(C(=O)N2CCC(N3CCC(Oc4ccc(Cl)c(Cl)c4)CC3)CC2)c1,0.0501,0.00794,bioavailability [11]: 50%; half-life [4]: 6.9 h; solubility [7]: 0.017 µM
O=C(c1c[nH]c(=O)c2ccccc12)N1CCC(N2CCC(Oc3ccc(Cl)c(Cl)c3)CC2)CC1,0.01,0.0251,bioavailability [11]: 50%; half-life [4]: 4.2 h
Cc1c(Cl)ccc(OC2CCN(C3CCN(C(=O)c4cccc(S(C)(=O)=O)c4)CC3)CC2)c1Cl,0.00501,0.0251,–
O=C(O)COc1cccc(C(=O)N2CCC(N3CCC(Oc4ccc(Cl)c(Cl)c4)CC3)CC2)c1,0.251,0.1,inhibition at 10 µM (hERG (KCNH2)): 15%
O=C(O)c1ccccc1C(=O)N1CCC(N2CCC(Oc3ccc(Cl)c(Cl)c3)CC2)CC1,0.251,0.0251,–
O=C(O)c1cccc(C(=O)N2CCC(N3CCC(Oc4ccc(Cl)c(Cl)c4)CC3)CC2)c1,0.2,0.126,IC50 [10]: > 10 µM
O=C(c1ccc(-c2nc(=O)o[nH]2)cc1)N1CCC(N2CCC(Oc3ccc(Cl)c(Cl)c3)CC2)CC1,0.316,0.0158,–
O=C(c1ccc(-c2nn[nH]n2)cc1)N1CCC(N2CCC(Oc3ccc(Cl)c(Cl)c3)CC2)CC1,0.2,0.0316,–
O=C(O)CCCS(=O)(=O)c1cccc(C(=O)N2CCC(N3CCC(Oc4ccc(Cl)c(Cl)c4)CC3)CC2)c1,0.0794,0.0794,–
O=C(O)CCNc1ccccc1C(=O)N1CCC(N2CCC(Oc3ccc(Cl)c(Cl)c3)CC2)CC1,0.501,0.0158,–
O=C(O)CCCCn1nnc(-c2ccc(C(=O)N3CCC(N4CCC(Oc5ccc(Cl)c(Cl)c5)CC4)CC3)cc2)n1,0.398,0.0398,–
Cc1ccc(C(=O)N2CCC(N3CC[C@H](Oc4ccc(Cl)c(C)c4Cl)C[C@@H]3C(=O)O)CC2)cc1,0.631,> 6.31,–
Cc1ccc(C(=O)N2CCC(N3CC[C@@H](Oc4ccc(Cl)c(C)c4Cl)C[C@H]3C(=O)O)CC2)cc1,2.51,> 5.01,–

SMILES,Ki [9] [µM],Ki (Histamine H1 receptor) [µM],also measured
CS(=O)(=O)c1cccc(C(=O)N2CC[C@@H](N3CCC(Oc4ccc(Cl)c(Cl)c4)CC3)[C@H](C(=O)O)C2)c1,0.398,0.2,–
O=C(NS(=O)(=O)c1ccccc1)N1CCC(N2CCC(Oc3ccc(Cl)c(Cl)c3)CC2)CC1,0.0158,0.0316,IC50 [10]: 10 µM
O=C(NS(=O)(=O)c1ccc(F)cc1)N1CCC(N2CCC(Oc3ccc(Cl)c(Cl)c3)CC2)CC1,0.0316,0.0501,–
O=C(NS(=O)(=O)c1ccc(Cl)cc1)N1CCC(N2CCC(Oc3ccc(Cl)c(Cl)c3)CC2)CC1,0.00794,0.02,–
COc1ccc(S(=O)(=O)NC(=O)N2CCC(N3CCC(Oc4ccc(Cl)c(Cl)c4)CC3)CC2)cc1,0.0398,0.02,bioavailability [1]: 4%
CN(C)c1ccc(S(=O)(=O)NC(=O)N2CCC(N3CCC(Oc4ccc(Cl)c(Cl)c4)CC3)CC2)cc1,0.0501,0.02,–
Cc1ccccc1S(=O)(=O)NC(=O)N1CCC(N2CCC(Oc3ccc(Cl)c(Cl)c3)CC2)CC1,0.02,0.0501,bioavailability [1]: 8%; Vd [3]: 2.7 L/kg; IC50 [10]: > 10 µM
O=C(NS(=O)(=O)c1ccccc1Cl)N1CCC(N2CCC(Oc3ccc(Cl)c(Cl)c3)CC2)CC1,0.00501,0.0501,–
COc1ccccc1S(=O)(=O)NC(=O)N1CCC(N2CCC(Oc3ccc(Cl)c(Cl)c3)CC2)CC1,0.0251,0.02,–
CN(C)c1ccccc1S(=O)(=O)NC(=O)N1CCC(N2CCC(Oc3ccc(Cl)c(Cl)c3)CC2)CC1,0.0316,0.0251,–
Cc1cccc(S(=O)(=O)NC(=O)N2CCC(N3CCC(Oc4ccc(Cl)c(Cl)c4)CC3)CC2)c1,0.126,0.0316,–
O=C(NS(=O)(=O)c1cccc(Cl)c1)N1CCC(N2CCC(Oc3ccc(Cl)c(Cl)c3)CC2)CC1,0.00631,0.00794,–
N#Cc1cccc(S(=O)(=O)NC(=O)N2CCC(N3CCC(Oc4ccc(Cl)c(Cl)c4)CC3)CC2)c1,0.1,0.02,–
O=C(NS(=O)(=O)c1cccc(C(F)(F)F)c1)N1CCC(N2CCC(Oc3ccc(Cl)c(Cl)c3)CC2)CC1,0.0316,0.0398,–
Cc1ccc(S(=O)(=O)NC(=O)N2CCC(N3CCC(Oc4ccc(Cl)cc4Cl)CC3)CC2)cc1,0.0251,0.0158,–
Cc1ccc(S(=O)(=O)NC(=O)N2CCC(N3CCC(Oc4ccc(Cl)c(C)c4Cl)CC3)CC2)cc1,0.000631,0.02,–
Cc1ccc(S(=O)(=O)NC(=O)N2CCC(N3CCC(Oc4ccc(Cl)cc4C)CC3)CC2)cc1,0.00794,0.0251,bioavailability [1]: 6%; clearance [2]: 27 mL/min/kg; Vd [3]: 1.4 L/kg; half-life [4]: 0.9 h; IC50 [10]: > 10 µM
Cc1ccc(S(=O)(=O)NC(=O)N2CCC(N3CCC(Oc4ccc(Cl)cc4)CC3)CC2)cc1,0.126,0.126,–
Cc1ccc(S(=O)(=O)NC(=O)N2CCC(N3CCC(Oc4ccc(F)c(F)c4)CC3)CC2)cc1,0.631,1,–
O=C(NS(=O)(=O)Cc1ccccc1)N1CCC(N2CCC(Oc3ccc(Cl)c(Cl)c3)CC2)CC1,0.158,0.0501,–
